Data taken from ChEMBL document CHEMBL2413013, “Triplex-forming ability of oligonucleotides containing 1-aryl-1,2,3-triazole nucleobases linked via a two atom-length spacer” (Bioorg Med Chem, 2013).

Tests used:
[1] = Binding affinity to hairpin double stranded DNA TA base pair in sodium cacodylate buffer at pH 6.8 assessed as triplex-forming ability measuring melting temperature after by UV melting experiment
How it was run: (§1)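 TFO and hairpin dsDNA target, each strand at 1.89 μM final, in 10 mM sodium cacodylate (pH 6.8) with 100 mM KCl and 50 mM MgCl₂. Annealed in boiling water, then cooled slowly to 5 °C. Melting was followed at 260 nm from 5 to 90 °C at 0.5 °C/min. Tm was taken by the two-point average method, mean of three independent runs.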

[2] = Binding affinity to hairpin double stranded DNA GC base pair in sodium cacodylate buffer at pH 6.8 assessed as triplex-forming ability measuring melting temperature after by UV melting experiment; how it was run: as §1
[3] = Binding affinity to hairpin double stranded DNA AT base pair in sodium cacodylate buffer at pH 6.8 assessed as triplex-forming ability measuring melting temperature after by UV melting experiment; how it was run: as §1
[4] = Binding affinity to hairpin double stranded DNA CG base pair in sodium cacodylate buffer at pH 6.8 assessed as triplex-forming ability measuring melting temperature after by UV melting experiment; how it was run: as §1

Structure (SMILES)	Tm [1] [°C]	Tm [2] [°C]	Tm [3] [°C]	Tm [4] [°C]
CC1=CN([C@H]2C[C@H](O[PH](OCCC#N)(OC(C)[C@H]3O[C@@H](n4ccc(N)nc4=O)C[C@@H]3O[PH](OCCC#N)(OC[C@H]3O[C@@H](n4cc(C)c(=O)[nH]c4=O)C[C@@H]3O[PH](OCCC#N)(OC[C@H]3O[C@@H](OCc4cn(-c5ccccc5O)nn4)C[C@@H]3OP(=O)(O)OC[C@H]3O[C@@H](n4cc(C)c(=O)[nH]c4=O)C[C@@H]3O[PH](OCCC#N)(OC(C)[C@H]3O[C@@H](n4ccc(N)nc4=O)C[C@@H]3O[PH](OCCC#N)(OC[C@H]3O[C@@H](n4cc(C)c(=O)[nH]c4=O)C[C@@H]3O[PH](OCCC#N)(OC(C)[C@H]3O[C@@H](n4ccc(N)nc4=O)C[C@@H]3O[PH](OCCC#N)(OC[C@H]3O[C@@H](n4cc(C)c(=O)[nH]c4=O)C[C@@H]3O[PH](OCCC#N)(OC(C)[C@H]3O[C@@H](n4ccc(N)nc4=O)C[C@@H]3O[PH](OCCC#N)(OC[C@H]3O[C@@H](n4cc(C)c(=O)[nH]c4=O)C[C@@H]3O)N(C(C)C)C(C)C)N(C(C)C)C(C)C)N(C(C)C)C(C)C)N(C(C)C)C(C)C)N(C(C)C)C(C)C)N(C(C)C)C(C)C)N(C(C)C)C(C)C)N(C(C)C)C(C)C)N(C(C)C)C(C)C)[C@@H](CO[PH](OCCC#N)(O[C@H]3C[C@H](n4cc(C)c(=O)[nH]c4=O)O[C@@H]3CO[PH](OCCC#N)(O[C@H]3C[C@H](n4cc(C)c(=O)[nH]c4=O)O[C@@H]3CO[PH](OCCC#N)(O[C@H]3C[C@H](n4cc(C)c(=O)[nH]c4=O)O[C@@H]3CO[PH](OCCC#N)(O[C@H]3C[C@H](n4cc(C)c(=O)[nH]c4=O)O[C@@H]3CO)N(C(C)C)C(C)C)N(C(C)C)C(C)C)N(C(C)C)C(C)C)N(C(C)C)C(C)C)O2)C(O)NC1=O (stereo not given in full)	20	20	20	23
Cc1cn([C@H]2C[C@H](O[PH](OCCC#N)(OC[C@H]3O[C@@H](n4cc(C)c(=O)[nH]c4=O)C[C@@H]3O[PH](OCCC#N)(OC[C@H]3O[C@@H](n4cc(C)c(=O)[nH]c4=O)C[C@@H]3O[PH](OCCC#N)(OC[C@H]3O[C@@H](n4cc(C)c(=O)[nH]c4=O)C[C@@H]3O[PH](OCCC#N)(OC[C@H]3O[C@@H](n4cc(C)c(=O)[nH]c4=O)C[C@@H]3O[PH](OCCC#N)(OC(C)[C@H]3O[C@@H](n4ccc(N)nc4=O)C[C@@H]3O[PH](OCCC#N)(OC[C@H]3O[C@@H](n4cc(C)c(=O)[nH]c4=O)C[C@@H]3O[PH](OCCC#N)(OC[C@H]3O[C@@H](OCc4cn(-c5cccc(CO)c5)nn4)C[C@@H]3OP(=O)(O)OC[C@H]3O[C@@H](n4cc(C)c(=O)[nH]c4=O)C[C@@H]3O[PH](OCCC#N)(OC(C)[C@H]3O[C@@H](n4ccc(N)nc4=O)C[C@@H]3O[PH](OCCC#N)(OC[C@H]3O[C@@H](n4cc(C)c(=O)[nH]c4=O)C[C@@H]3O[PH](OCCC#N)(OC(C)[C@H]3O[C@@H](n4ccc(N)nc4=O)C[C@@H]3O[PH](OCCC#N)(OC[C@H]3O[C@@H](n4cc(C)c(=O)[nH]c4=O)C[C@@H]3O[PH](OCCC#N)(OC(C)[C@H]3O[C@@H](n4ccc(N)nc4=O)C[C@@H]3O[PH](OCCC#N)(OC[C@H]3O[C@@H](n4cc(C)c(=O)[nH]c4=O)C[C@@H]3O)N(C(C)C)C(C)C)N(C(C)C)C(C)C)N(C(C)C)C(C)C)N(C(C)C)C(C)C)N(C(C)C)C(C)C)N(C(C)C)C(C)C)N(C(C)C)C(C)C)N(C(C)C)C(C)C)N(C(C)C)C(C)C)N(C(C)C)C(C)C)N(C(C)C)C(C)C)N(C(C)C)C(C)C)N(C(C)C)C(C)C)[C@@H](CO)O2)c(=O)[nH]c1=O (stereo not given in full)	22	23	23	25
Cc1cn([C@H]2C[C@H](O[PH](OCCC#N)(OC[C@H]3O[C@@H](n4cc(C)c(=O)[nH]c4=O)C[C@@H]3O[PH](OCCC#N)(OC[C@H]3O[C@@H](n4cc(C)c(=O)[nH]c4=O)C[C@@H]3O[PH](OCCC#N)(OC[C@H]3O[C@@H](n4cc(C)c(=O)[nH]c4=O)C[C@@H]3O[PH](OCCC#N)(OC[C@H]3O[C@@H](n4cc(C)c(=O)[nH]c4=O)C[C@@H]3O[PH](OCCC#N)(OC(C)[C@H]3O[C@@H](n4ccc(N)nc4=O)C[C@@H]3O[PH](OCCC#N)(OC[C@H]3O[C@@H](n4cc(C)c(=O)[nH]c4=O)C[C@@H]3O[PH](OCCC#N)(OC[C@H]3O[C@@H](CCc4cn(-c5cc(NC(N)=O)cc(NC(N)=O)c5)nn4)C[C@@H]3OP(=O)(O)OC[C@H]3O[C@@H](n4cc(C)c(=O)[nH]c4=O)C[C@@H]3O[PH](OCCC#N)(OC(C)[C@H]3O[C@@H](n4ccc(N)nc4=O)C[C@@H]3O[PH](OCCC#N)(OC[C@H]3O[C@@H](n4cc(C)c(=O)[nH]c4=O)C[C@@H]3O[PH](OCCC#N)(OC(C)[C@H]3O[C@@H](n4ccc(N)nc4=O)C[C@@H]3O[PH](OCCC#N)(OC[C@H]3O[C@@H](n4cc(C)c(=O)[nH]c4=O)C[C@@H]3O[PH](OCCC#N)(OC(C)[C@H]3O[C@@H](n4ccc(N)nc4=O)C[C@@H]3O[PH](OCCC#N)(OC[C@H]3O[C@@H](n4cc(C)c(=O)[nH]c4=O)C[C@@H]3O)N(C(C)C)C(C)C)N(C(C)C)C(C)C)N(C(C)C)C(C)C)N(C(C)C)C(C)C)N(C(C)C)C(C)C)N(C(C)C)C(C)C)N(C(C)C)C(C)C)N(C(C)C)C(C)C)N(C(C)C)C(C)C)N(C(C)C)C(C)C)N(C(C)C)C(C)C)N(C(C)C)C(C)C)N(C(C)C)C(C)C)[C@@H](CO)O2)c(=O)[nH]c1=O (stereo not given in full)	27	23	22	27
Cc1cn([C@H]2C[C@H](O[PH](OCCC#N)(OC[C@H]3O[C@@H](n4cc(C)c(=O)[nH]c4=O)C[C@@H]3O[PH](OCCC#N)(OC[C@H]3O[C@@H](n4cc(C)c(=O)[nH]c4=O)C[C@@H]3O[PH](OCCC#N)(OC[C@H]3O[C@@H](n4cc(C)c(=O)[nH]c4=O)C[C@@H]3O[PH](OCCC#N)(OC[C@H]3O[C@@H](n4cc(C)c(=O)[nH]c4=O)C[C@@H]3O[PH](OCCC#N)(OC(C)[C@H]3O[C@@H](n4ccc(N)nc4=O)C[C@@H]3O[PH](OCCC#N)(OC[C@H]3O[C@@H](n4cc(C)c(=O)[nH]c4=O)C[C@@H]3O[PH](OCCC#N)(OC[C@H]3O[C@@H](CCc4cn(-c5cccc(O)c5)nn4)C[C@@H]3OP(=O)(O)OC[C@H]3O[C@@H](n4cc(C)c(=O)[nH]c4=O)C[C@@H]3O[PH](OCCC#N)(OC(C)[C@H]3O[C@@H](n4ccc(N)nc4=O)C[C@@H]3O[PH](OCCC#N)(OC[C@H]3O[C@@H](n4cc(C)c(=O)[nH]c4=O)C[C@@H]3O[PH](OCCC#N)(OC(C)[C@H]3O[C@@H](n4ccc(N)nc4=O)C[C@@H]3O[PH](OCCC#N)(OC[C@H]3O[C@@H](n4cc(C)c(=O)[nH]c4=O)C[C@@H]3O[PH](OCCC#N)(OC(C)[C@H]3O[C@@H](n4ccc(N)nc4=O)C[C@@H]3O[PH](OCCC#N)(OC[C@H]3O[C@@H](n4cc(C)c(=O)[nH]c4=O)C[C@@H]3O)N(C(C)C)C(C)C)N(C(C)C)C(C)C)N(C(C)C)C(C)C)N(C(C)C)C(C)C)N(C(C)C)C(C)C)N(C(C)C)C(C)C)N(C(C)C)C(C)C)N(C(C)C)C(C)C)N(C(C)C)C(C)C)N(C(C)C)C(C)C)N(C(C)C)C(C)C)N(C(C)C)C(C)C)N(C(C)C)C(C)C)[C@@H](CO)O2)c(=O)[nH]c1=O (stereo not given in full)	22	21	21	22
Cc1cn([C@H]2C[C@H](O[PH](OCCC#N)(OC[C@H]3O[C@@H](n4cc(C)c(=O)[nH]c4=O)C[C@@H]3O[PH](OCCC#N)(OC[C@H]3O[C@@H](n4cc(C)c(=O)[nH]c4=O)C[C@@H]3O[PH](OCCC#N)(OC[C@H]3O[C@@H](n4cc(C)c(=O)[nH]c4=O)C[C@@H]3O[PH](OCCC#N)(OC[C@H]3O[C@@H](n4cc(C)c(=O)[nH]c4=O)C[C@@H]3O[PH](OCCC#N)(OC(C)[C@H]3O[C@@H](n4ccc(N)nc4=O)C[C@@H]3O[PH](OCCC#N)(OC[C@H]3O[C@@H](n4cc(C)c(=O)[nH]c4=O)C[C@@H]3O[PH](OCCC#N)(OC[C@H]3O[C@@H](CCc4cn(-c5ccc(CO)cc5)nn4)C[C@@H]3OP(=O)(O)OC[C@H]3O[C@@H](n4cc(C)c(=O)[nH]c4=O)C[C@@H]3O[PH](OCCC#N)(OC(C)[C@H]3O[C@@H](n4ccc(N)nc4=O)C[C@@H]3O[PH](OCCC#N)(OC[C@H]3O[C@@H](n4cc(C)c(=O)[nH]c4=O)C[C@@H]3O[PH](OCCC#N)(OC(C)[C@H]3O[C@@H](n4ccc(N)nc4=O)C[C@@H]3O[PH](OCCC#N)(OC[C@H]3O[C@@H](n4cc(C)c(=O)[nH]c4=O)C[C@@H]3O[PH](OCCC#N)(OC(C)[C@H]3O[C@@H](n4ccc(N)nc4=O)C[C@@H]3O[PH](OCCC#N)(OC[C@H]3O[C@@H](n4cc(C)c(=O)[nH]c4=O)C[C@@H]3O)N(C(C)C)C(C)C)N(C(C)C)C(C)C)N(C(C)C)C(C)C)N(C(C)C)C(C)C)N(C(C)C)C(C)C)N(C(C)C)C(C)C)N(C(C)C)C(C)C)N(C(C)C)C(C)C)N(C(C)C)C(C)C)N(C(C)C)C(C)C)N(C(C)C)C(C)C)N(C(C)C)C(C)C)N(C(C)C)C(C)C)[C@@H](CO)O2)c(=O)[nH]c1=O (stereo not given in full)	22	19	19	23
